Test results from PMC4130767 (Bioorganic & medicinal chemistry letters, 2014).

Test system: serine hydrolases in the HeLa cell membrane protein fraction
Experiment: ABPP-SILAC identification of serine hydrolase targets in cells
Assay type: cell-based
Settings: 20 μM, 4 h, FP-biotin probe
Outline: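 Intact HeLa cells were cultured with test compound at 20 μM or DMSO control for 4 h. Membrane proteins were then isolated and labelled with FP-biotin probe for ABPP-SILAC. The read-out is the light/heavy ratio per serine hydrolase: 1 means no inhibition and 0 means complete inhibition. Two independent replicates were run.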

How did the “selectivity/sensitivity profile against serine hydrolases” value turn out when O=C(N1CCCCC1)n1cccn1 [compound 10] was run?
The value was “more selective nature”.

How did the “selectivity/sensitivity profile against serine hydrolases” value turn out when N#Cc1cnn(C(=O)N2CCCCC2)c1 [compound 12] was run?
The value was “more sensitive nature”.
